# Results taken from ChEMBL document CHEMBL5030510, “Designed β-Hairpins Inhibit LDH5 Oligomerization and Enzymatic Activity” (J Med Chem, 2021).
# The source made the active and inactive calls. The rule behind the calls is not given here. Where a SMILES comes first, the peptide text is derived from it. Bridges are numbered along the chain shown (N, C = ends).
# What was measured:
# [1] = target: T1, L-lactate dehydrogenase A chain (Homo sapiens, UniProt P00338); experiment: Inhibition of recombinant full length N-terminal His-tagged human LDHA oligomerization expressed in Escherichia coli at 90 to 150 uM at pH 2.5 to 7.4 measured after 2 hrs by SDS-PAGE analysis; conditions: dose 90-150 µM
# Summary of the method: (§1)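 Oligomer state: LDHA (1.3 µM) acidified 2 min with 0.1 M glycine pH 2.5, then peptide added in 0.25 M phosphate pH 7.6, 1 mM EDTA, for 2 h at RT. Cross-linked with glutaraldehyde (5% stock), heated 3 min at 85 °C in LDS buffer, and run on 4–12% Bis-Tris gel in MES buffer.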
# [2] = target: T1, L-lactate dehydrogenase A chain; experiment: Binding affinity to recombinant full length N-terminal His-tagged human LDHA expressed in Escherichia coli assessed as reduction in fluorecence polarization measured after 2 hrs by Alexa Fluor 488 based fluorescence polarization assay
# Summary of the method: (§2)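 Competition FP: LDH5 held 2 min in 0.1 M glycine pH 2.5, then inhibitor added at the reassociation step with Alexa488-labeled cGm peptide (final 12 nM) in 0.25 M phosphate pH 7.6, 1 mM EDTA, with 152.5 nM LDH5. Incubated 2 h at room temperature. FP read at ex 485/em 520 nm. 100% set by probe plus LDH5 alone.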
# [3] = target: T1, L-lactate dehydrogenase A chain; experiment: Inhibition of recombinant full length N-terminal His-tagged human LDHA expressed in Escherichia coli using pyruvate as substrate and NADH as cofactor incubated for 2 hrs by fluorescence assay
# Summary of the method: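 Reassociation activity assay: 900 nM LDHA stock in phosphate pH 7.4/EDTA/0.05% BSA, acidified 2 min with glycine pH 2.5/BSA. Peptide added in 0.25 M phosphate pH 7.6 and incubated 2 h at RT. Aliquot diluted, then pyruvate (3 mM final) and NADH (0.3 mM final) added. IC50 from dose-response fit.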
# [4] = target: T1, L-lactate dehydrogenase A chain; experiment: Inhibition of recombinant full length N-terminal His-tagged human LDHA oligomerization expressed in Escherichia coli at 150 uM at pH 2.5 to 7.4 measured after 2 hrs by SDS-PAGE analysis; summary of the method: as §1
# [5] = target: T1, L-lactate dehydrogenase A chain; experiment: Binding affinity to recombinant full length N-terminal His-tagged human LDHA expressed in Escherichia coli assessed as reduction in fluorecence polarization at up to 10000 nM measured after 2 hrs by Alexa Fluor 488 based fluorescence polarization assay; conditions: dose nM <=10000, time 2.0 hrs; summary of the method: as §2
# [6] = target: T1, L-lactate dehydrogenase A chain; experiment: Binding affinity to recombinant full length N-terminal His-tagged human LDHA expressed in Escherichia coli at 12 nM measured after 2 hrs by Alexa Fluor 488 based fluorescence polarization assay relative to control
# Summary of the method: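 Direct binding FP: LDH5 two-fold serial dilution from 3.375 µM in 0.01 M phosphate pH 7.4, 1 mM EDTA. Held 2 min in glycine pH 2.5, then labeled peptide added (final 12 nM) in 0.25 M phosphate pH 7.6, 1 mM EDTA. Incubated 2 h at RT. FP read at ex 485/em 520 nm. Saturation signal fitted by non-linear regression and set as 100% binding.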
# [7] = target: T1, L-lactate dehydrogenase A chain; experiment: Binding affinity to recombinant full length N-terminal His-tagged human LDHA expressed in Escherichia coli at up to 100 uM measured after 2 hrs by Alexa Fluor 488 based fluorescence polarization assay; conditions: dose microM <=100, time 2.0 hrs; summary of the method: as §2
inhibition [1],Activity [2],IC50 [3] [nM],inhibition [4],Activity [5],Activity [6] [%],Activity [7],Compound
Active,Dose-Dependent Effect,2500,Active,–,–,–,"CC(C)C[C@@H]1NC(=O)[C@H](CCCNC(=N)N)NC(=O)[C@H](CCCNC(=N)N)NC(=O)[C@@H](NC(=O)CN)CSSC[C@@H](C(=O)N[C@@H](CCCNC(=N)N)C(=O)NCC(=O)N[C@@H](CCCNC(=N)N)C(=O)O)NC(=O)[C@H](C(C)C)NC(=O)[C@H]([C@@H](C)O)NC(=O)[C@H](Cc2ccccc2)NC(=O)[C@@H]2CSSC[C@H](NC1=O)C(=O)N[C@@H](Cc1ccc(O)cc1)C(=O)N[C@@H](CCCNC(=N)N)C(=O)N[C@@H](Cc1ccccc1)C(=O)N[C@@H](Cc1c[nH]c3ccccc13)C(=O)N2 (H-GCRRLCYRFWCFTVCRGR-OH; disulfide 2-15, 6-11)"
–,–,–,inactive,inactive,–,–,O=C1N[C@](c2ccc(N3CCOCC3)cc2)(c2ccsc2)CC(O)=C1Sc1ccccc1Cl
–,Dose-Dependent Effect,–,–,–,50,Active,"CC(C)C[C@@H]1NC(=O)[C@H](CCCNC(=N)N)NC(=O)[C@H](CCCNC(=N)N)NC(=O)[C@@H](NC(=O)[C@@H](N)CCCCN)CSSC[C@@H](C(=O)N[C@@H](CCCNC(=N)N)C(=O)NCC(=O)N[C@@H](CCCNC(=N)N)C(=O)O)NC(=O)[C@H](Cc2ccc(O)cc2)NC(=O)[C@H]([C@@H](C)O)NC(=O)[C@H](C(C)C)NC(=O)[C@@H]2CSSC[C@H](NC1=O)C(=O)N[C@@H](Cc1ccc(O)cc1)C(=O)N[C@@H](CCCNC(=N)N)C(=O)N[C@@H](CCC(N)=O)C(=O)N[C@@H](CCCNC(=N)N)C(=O)N2 (H-KCRRLCYRQRCVTYCRGR-OH; disulfide 2-15, 6-11)"
